Test results: ChEMBL document CHEMBL1155843, “Selective alkylation of beta(II)-tubulin and thioredoxin-1 by structurally related subsets of aryl chloroethylureas leading to either anti-microtubules or redox modulating agents” (2008)
Active and inactive are the calls of the source. The calls are words filed in the database; no cut-off is given here.

Columns and labels:
M21 [1] = test: Induction of beta2-tubulin alkylation in human M21 cells at 2 times GI50 by Western blot analysis; type: cell-based
Method in brief: (§1)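 Floating and adherent cells were pooled and lysed in boiled Laemmli buffer; protein was measured by Lowry. 20 µg per lane ran on 10% SDS-PAGE and was blotted with anti-βII-tubulin (1:500), HRP anti-mouse (1:2500) and ECL. Alkylation was scored as a faster-migrating βII-tubulin band.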

M21 [2] = test: Inhibition of nuclear translocation of thioredoxin-1 from cytosol in human M21 cells at 2 times GI50 after 16 hrs by immunocytofluorescence; type: functional, cell-based
Method in brief: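 Cells were fixed in 3.7% formaldehyde (20 min), permeabilized with 0.1% saponin and blocked with 3% BSA. Staining used anti-Trx-1 monoclonal (1:200, 2 h, 37 °C) and Alexa-488 anti-mouse IgG (1:1000, 1 h). Trx-1 cytosol/nucleus localization was read by confocal immunofluorescence.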

MCF7 [3] = test: Cell cycle arrest in human MCF7 cells assessed as accumulation at G2/M phase at 2 times GI50 after 24 hrs by flow cytometry; type: functional
Method in brief: (§2)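 Cells were trypsinized, PBS-washed, fixed in ice-cold ethanol, and stained with propidium iodide plus RNase for 30 min at room temperature. G0/G1, S and G2/M fractions were measured by flow cytometry.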

MCF7 [4] = test: Cell cycle arrest in human MCF7 cells assessed as accumulation at S phase at 2 times GI50 after 24 hrs by flow cytometry; type: functional; method in brief: as §2
M21 [5] = test: Induction of beta2-tubulin alkylation in human M21 cells at 2 times GI50 after 48 hrs by Western blot analysis; type: cell-based; method in brief: as §1
MCF7 [6] = test: Cell cycle arrest in human MCF7 cells assessed as accumulation at G0/G1 phase at 2 times GI50 after 24 hrs by flow cytometry; type: functional; method in brief: as §2
M21 [7] = test: Induction of beta2-tubulin alkylation in human M21 cells at 50 nM by Western blot analysis; type: cell-based
Method in brief: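 Same M21 Western blot workflow (pooled cells, Laemmli lysis, 20 µg on 10% SDS-PAGE, anti-βII-tubulin 1:500, ECL), except that vinblastine, colchicine and paclitaxel were applied at 50 nM for 16, 24 and 48 h at 37 °C. The alkylated form appeared as a lower-apparent-MW band.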

M21 [8] = test: Inhibition of nuclear translocation of thioredoxin-1 from cytosol in human M21 cells at 50 nM after 16 hrs by immunocytofluorescence; type: functional, cell-based
Method in brief: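 Reference agents colchicine or vinblastine were applied at 50 nM to M21 cells on fibronectin-coated coverslips. Cells were fixed in formaldehyde, permeabilized with saponin, and stained with anti-Trx-1 (1:200, 2 h, 37 °C) and Alexa-488 secondary. Nuclear versus cytosolic Trx-1 was assessed by confocal microscopy.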

M21 [9] = test: Antiproliferative activity against human M21 cells after 48 hrs by sulforhodamine B method; type: functional; conditions: for GI50: M21, 48 h
Method in brief: (§3)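 Seeding per well: 5 × 10³ HT-29 cells, or 3.5 × 10³ M21 or MCF-7 cells. Drugs were dissolved fresh in DMSO and serially diluted in medium (final range 100 to 0.3), with DMSO held at 0.12%. Cells were exposed for 48 h, fixed with cold TCA (10% final, 1 h, 4 °C) and stained with 0.1% SRB for 15 min. Dye was solubilized in 10 mM Tris and read at A585. Day-0 OD was subtracted, inhibition was calculated against DMSO cells, and n ≥ 3.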

HT-29 = test: Antiproliferative activity against human HT29 cells after 48 hrs by sulforhodamine B method; type: functional; conditions: for GI50: HT-29, 48 h; method in brief: as §3
MCF7 [10] = test: Antiproliferative activity against human MCF7 cells after 48 hrs by sulforhodamine B method; type: functional; conditions: for GI50: MCF7, 48 h; method in brief: as §3

| Structure (SMILES) | Activity (M21 [1]) | Activity (M21 [2]) | Activity (MCF7 [3]) [%] | Activity (MCF7 [4]) [%] | Activity (MCF7 [6]) [%] | GI50 (M21 [9]) [µM] | GI50 (HT-29) [µM] | further results |
| --- | --- | --- | --- | --- | --- | --- | --- | --- |
| CC(C)(C)c1ccc(NC(=O)NC(=O)CCl)cc1 | inactive | Active | – | – | – | – | – | – |
| O=C(NCCCl)Nc1cccc(Oc2ccccc2)c1 | – | inactive | 30 | 26 | 44 | – | – | Activity (M21 [5]): Active |
| O=C(NCCCl)Nc1ccc(I)cc1 | – | – | – | – | – | – | – | Activity (M21 [5]): Active |
| COc1cc2c(c(OC)c1OC)-c1ccc(OC)c(=O)cc1[C@@H](NC(C)=O)CC2 | inactive | – | – | – | – | – | – | Activity (M21 [7]): inactive; Activity (M21 [8]): inactive |
| O=C(NCCCl)Nc1ccccc1 | inactive | inactive | 19 | 22 | 59 | – | – | Activity (M21 [9]): inactive; Activity (HT-29): inactive; Activity (MCF7 [10]): inactive |
| O=C(NCCCl)Nc1cccc(C2CCCCC2)c1 | inactive | Active | 16 | 32 | 52 | 18 | 11.7 | GI50 (MCF7 [10]): 20 µM |
| CCC1(c2ccc(NC(=O)NCCCl)cc2)CCCCC1 | inactive | Active | 17 | 17 | 66 | 19 | 9.1 | GI50 (MCF7 [10]): 17 µM |
| CC(C)(C)c1ccc(NC(=O)NCCCl)cc1 | – | inactive | – | – | – | – | – | Activity (M21 [5]): Active |
| CC(=O)O[C@H]1C(=O)[C@@]2(C)[C@H]([C@H](OC(=O)c3ccccc3)[C@]3(O)C[C@H](OC(=O)[C@H](O)[C@@H](NC(=O)c4ccccc4)c4ccccc4)C(C)=C1C3(C)C)[C@]1(OC(C)=O)CO[C@@H]1C[C@@H]2O [PACLITAXEL] | inactive | – | 80 | 11 | 9 | – | – | Activity (M21 [7]): inactive; Activity (M21 [8]): inactive |
| O=C(NCCCl)Nc1ccc(C2CCCC2)cc1 | inactive | – | 13 | 24 | 63 | 27 | 18 | GI50 (MCF7 [10]): 26 µM |
| O=C(CCl)NC(=O)Nc1ccc(C2CCCCC2)cc1 | inactive | Active | – | – | – | – | – | – |
| CC[C@]1(O)C[C@@H]2CN(CCc3c([nH]c4ccccc34)[C@@](C(=O)OC)(c3cc4c(cc3OC)N(C)[C@H]3[C@@](O)(C(=O)OC)[C@H](OC(C)=O)[C@]5(CC)C=CCN6CC[C@]43[C@@H]65)C2)C1 | inactive | – | – | – | – | – | – | Activity (M21 [7]): inactive; Activity (M21 [8]): inactive |
| CC1(c2ccc(NC(=O)NCCCl)cc2)CCCCC1 | inactive | Active | 31 | 9 | 60 | 16 | 7.8 | GI50 (MCF7 [10]): 18 µM |
| O=C(NCCCl)Nc1cccc(OC2CCCCCC2)c1 | inactive | Active | – | – | – | – | – | – |
| O=C(NCCCl)Nc1ccc2c(c1)CCCC2 | – | Active | 41 | 49 | 10 | 3.7 | 2 | Activity (M21 [5]): Active; GI50 (MCF7 [10]): 7.3 µM |
| CC1CCC(Oc2cccc(NC(=O)NCCCl)c2)CC1 (stereo not drawn) | inactive | Active | 15 | 20 | 65 | 32 | 19 | GI50 (MCF7 [10]): 33 µM |
| c1ccc(NC2=NCCO2)cc1 | inactive | inactive | – | – | – | 81 | – | – |
| CC1CCC(Oc2ccc(NC(=O)NCCCl)cc2)CC1 (stereo not drawn) | inactive | Active | 25 | 13 | 63 | 23 | 16 | GI50 (MCF7 [10]): 21 µM |
| CCCC1(c2ccc(NC(=O)NCCCl)cc2)CCCCC1 | inactive | Active | 13 | 14 | 73 | 36 | 18 | GI50 (MCF7 [10]): 23 µM |
| O=C(NCCCl)Nc1ccc(Oc2ccccc2)cc1 | inactive | inactive | 65 | 20 | 15 | – | – | – |
| O=C(NCCCl)Nc1ccc2c(c1)CCC2 | – | – | 40 | 29 | 31 | – | – | Activity (M21 [5]): Active |
| O=C(CCl)NC(=O)Nc1ccc(N2CCOCC2)cc1 | inactive | – | – | – | – | 8.3 | – | – |

| Structure (SMILES) | Activity (M21 [1]) | Activity (M21 [2]) | Activity (MCF7 [3]) [%] | Activity (MCF7 [4]) [%] | Activity (MCF7 [6]) [%] | GI50 (M21 [9]) [µM] | GI50 (HT-29) [µM] | further results |
| --- | --- | --- | --- | --- | --- | --- | --- | --- |
| O=C(CCl)NC(=O)Nc1cccc(C2CCCCC2)c1 | inactive | Active | – | – | – | 2.4 | – | – |
| c1cc(N2CCOCC2)ccc1NC1=NCCO1 | inactive | inactive | – | – | – | – | – | Activity (M21 [9]): inactive |
| O=C(NCCCl)Nc1cccc(OC2CCCCCCC2)c1 | inactive | Active | 10 | 29 | 61 | 30 | 20 | GI50 (MCF7 [10]): 23 µM |
| CCNC(=O)Nc1ccc(C2CCCCC2)cc1 | inactive | inactive | 22 | 23 | 55 | – | – | Activity (M21 [9]): inactive; Activity (HT-29): inactive; Activity (MCF7 [10]): inactive |
| O=C(NCCCl)NC1c2ccccc2-c2ccccc21 | inactive | inactive | 8 | 29 | 63 | – | – | – |
| O=C(NCCCl)Nc1ccc(OC2CCCC2)cc1 | inactive | Active | – | – | – | – | – | – |
| O=C(NCCCl)Nc1cccc(OC2CCCCC2)c1 | inactive | – | – | – | – | – | – | – |
| CCCCCCc1ccc(NC(=O)NCCCl)cc1 | – | inactive | 43 | 41 | 16 | 3.8 | 2.9 | Activity (M21 [5]): Active; GI50 (MCF7 [10]): 6.5 µM |
| O=C(NCCCl)Nc1ccc(OC2CCCCCCC2)cc1 | inactive | Active | 16 | 14 | 70 | 26 | 14 | GI50 (MCF7 [10]): 18 µM |
| O=C(NCCCl)Nc1ccc(OC2CCCCC2)cc1 | inactive | Active | – | – | – | – | – | – |
| O=C(NCCCl)Nc1ccc2c(c1)CCCCC2 | inactive | inactive | 43 | 24 | 33 | 7.2 | 3.2 | GI50 (MCF7 [10]): 12 µM |
| O=C(NCCCl)Nc1cccc(OC2CCCC2)c1 | inactive | – | – | – | – | – | – | – |
| CC(C)(C)c1ccc(NC2=NCCO2)cc1 | inactive | inactive | – | – | – | – | – | – |
| O=C(NCCCl)Nc1ccc(C2CCCCC2)cc1 | inactive | Active | – | – | – | – | – | – |
| O=C(NCCCl)Nc1ccc2c(c1)Cc1ccccc1-2 | – | inactive | 32 | 57 | 11 | – | – | Activity (M21 [5]): Active |
| c1cc(C2CCCCC2)ccc1NC1=NCCO1 | inactive | Active | – | – | – | 18 | – | – |
| O=C(NCCCl)Nc1ccc(OC2CCCCCC2)cc1 | inactive | Active | – | – | – | – | 13 | – |
| c1cc(NC2=NCCO2)cc(C2CCCCC2)c1 | inactive | Active | – | – | – | 45 | – | – |
| O=C(NCCCl)Nc1ccc2ccccc2c1 | – | inactive | 45 | 38 | 17 | – | – | Activity (M21 [5]): Active |
| O=C(CCl)NC(=O)Nc1ccccc1 | inactive | inactive | – | – | – | 6.9 | – | – |
| O=C(NCCCl)Nc1ccc(N2CCOCC2)cc1 | inactive | – | – | – | – | – | – | Activity (M21 [9]): inactive; Activity (HT-29): inactive; Activity (MCF7 [10]): inactive |
